# Compound activity: PubChem, several laboratories
# KCNQ1 pot – human KCNQ1 channel potentiation or activation. P51787. CHO-K1 KCNQ1, thallium flux FluxOR fluorescence; active compounds read high. B-score at 10 µM. 310,000 tested, 0.35% active;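 active = fluorescence ratio B-score, a plate-corrected score, at least three library SD, with initial intensity B-score within 5 SD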
#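 Assay system: CHO-K1 cells stably expressing KCNQ1. Medium: assay buffer for compound exposure, DMSO matched across wells. Timing: 37 °C overnight plating, 90-min dark dye load, 20-min compound pretreatment. Signal: kinetic FluxOR fluorescence, 10 s baseline plus 110 s post-stimulus.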
# KCNK9 block – inhibitors of human KCNK9 two-pore domain potassium channel | HEK293 KCNK9, FluxOR thallium flux fluorescence; active compounds read low | AID 488922 | 310,000 tested, 1.2% active | Q9NPC2 | B-score at 10 µM;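 active = ratio B-score over 3 SD below the library mean, with starting fluorescence within 5 SD of its mean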;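 also: negative B-score means less thallium flux so channel inhibition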
# KCNK3 block – human KCNK3 channel inhibition, primary screen; CHO-KCNK3 thallium flux, FluxOR fluorescence; active compounds read low; B-score at 10 µM; O14649; 340,000 tested, 0.84% active;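 active = B-score under library mean minus 4 SD, starting fluorescence ratio at most library mean plus 5 SD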;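 also: more negative B-score means stronger inhibition of thallium flux through KCNK3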
# Target sequence (O14649 whole entry, looked up): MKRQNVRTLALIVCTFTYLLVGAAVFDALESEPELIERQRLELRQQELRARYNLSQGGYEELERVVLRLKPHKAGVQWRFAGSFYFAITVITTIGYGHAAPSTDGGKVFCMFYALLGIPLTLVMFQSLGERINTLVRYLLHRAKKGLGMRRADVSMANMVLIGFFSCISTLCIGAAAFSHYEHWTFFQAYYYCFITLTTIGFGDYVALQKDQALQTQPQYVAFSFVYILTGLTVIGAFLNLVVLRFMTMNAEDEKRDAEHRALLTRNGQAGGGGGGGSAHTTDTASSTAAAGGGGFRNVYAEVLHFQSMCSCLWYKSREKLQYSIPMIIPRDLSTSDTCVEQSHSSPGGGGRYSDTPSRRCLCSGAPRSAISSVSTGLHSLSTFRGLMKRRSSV
# KCC2 mod – modulators of human KCC2 chloride dependent transport | KCC2 cells, thallium flux FluoZin-2 fluorescence | B-score of Tl+ flux slope (higher = more flux/activation; lower = inhibition) at 10 µM | AID 1456 | 190,000 tested, 2.2% active;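 active = thallium flux slope and its plate-corrected score both differing from the plate sample mean at a set confidence after two filtering rounds, in either direction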;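 also: slope of fluorescence scaled to starting intensity during 10 to 20 s after thallium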
# hERG rescue – compounds protecting human hERG from proarrhythmic drug block | Q12809 | AID 1511 | activation (rescue from dofetilide block), less the hit threshold, % at 10 µM | CHO-hERG, FluxOR thallium flux, dofetilide IC70 present | 310,000 tested, 0.51% active;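 active = activation above the mean of controls blocked by dofetilide plus 5 SD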;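 also: thallium influx through hERG after potassium depolarization seen as dye fluorescence rise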
# KCNQ1 block – human KCNQ1 channel inhibition. B-score at 10 µM. 310,000 tested, 1.3% active. CHO-K1 KCNQ1, FluxOR thallium flux fluorescence; active compounds read high. P51787;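 active = compounds whose thallium flux B-score, printed positive for inhibition, exceeds three library SD while starting fluorescence stays within three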;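 also: channel opened by potassium depolarization with thallium stimulus after 20 min compound exposure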
# KCNQ1 block val – confirmation of human KCNQ1 potassium channel inhibitors. AID 588353. KCNQ1 cell line, FluxOR thallium flux fluorescence. inhibition, % at 10 µM. shares compounds with KCNQ1 block. 1,600 tested, 93% active;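 active = primary screen active, with duplicate mean exceeding buffer control mean plus 3 SD of buffer wells, cut at about 28% in these data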;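 also: 0% = buffer control ratio and 100% = XE991 inhibitor control ratio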
# CHO Tl flux – KCNQ1 inhibitor counter-screen hit in parental CHO cells. shares compounds with KCNQ1 block. parental CHO-K1, FluxOR thallium flux fluorescence ratio; active compounds read low; zero means no signal rise above baseline. fluorescence ratio (Tl flux) at 10 µM. 1,600 tested, 21% active. AID 588366;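 active = mean of duplicate thallium-flux fluorescence ratios in parental host cells more than 5 SD below the buffer control mean, cut at about 0.38 in these data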;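 also: ratio is peak minus minimum fluorescence divided by baseline fluorescence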
# KCNQ1 APC inh – human KCNQ1 inhibition validated by electrophysiology; 490 tested, 20% active; AID 624120; shares compounds with KCNQ1 block; calls only at 10 µM; KCNQ1-CHO cells, automated patch clamp current;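 active = KCNQ1 current drop exceeding 3 SD of negative control wells, seen in both duplicate runs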;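 also: steady state current during a 2 s step from -80 to +40 mV; negative values mean current inhibition and positive values mean potentiation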
# KCNQ2 spec – KCNQ1 inhibitor that also blocks rat KCNQ2 channel | 1,600 tested, 71% active | inhibition, % at 10 µM | AID 651746 | shares compounds with KCNQ1 block | KCNQ2 cells, FluxOR thallium flux fluorescence;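 active = mean percent inhibition of the KCNQ2 thallium signal more than 5 SD above the buffer-only control wells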;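 also: KCNQ2 expressed in CHO cells; 0% = buffer control wells and 100% = XE-991 inhibitor control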
# KCNQ1-KCNE1 inh – selectivity of KCNQ1 inhibitors: inhibition of human KCNQ1/KCNE1 channel | AID 652147 | inhibition, % at 10 µM | 1,600 tested, 77% active | shares compounds with KCNQ1 block | KCNQ1/KCNE1 cells, FluxOR thallium flux fluorescence;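 active = mean percent inhibition of duplicate wells above the buffer-only control mean plus 3 SD of those controls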;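 also: 0% = buffer only wells and 100% = XE-991 inhibitor control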
# Starred values were filed as active, the others as inactive; i = inactive; · = not tested or not shown; + = active, no number. An excerpt weighted towards active compounds, which were near 4.1% of everything screened.
SMILES,KCNQ1 pot,KCNK9 block,KCNK3 block,KCC2 mod,hERG rescue,KCNQ1 block,KCNQ1 block val,CHO Tl flux,KCNQ2 spec,KCNQ1-KCNE1 inh,others
CCN1C(=O)c2cccc3c(N)ccc(c23)C1=O,i,i,i,·,-42,24*,+,0.011*,i,i,
Clc1ccc(-c2csc(N3CCCCCC3)n2)cc1,i,i,i,·,-2,8*,123*,0.51,81%*,140%*,KCNQ1 APC inh=i
COc1c(OC)c(O)c2c(=O)cc(-c3c(O)cccc3O)oc2c1OC,i,i,i,0.027,-9,i,·,·,·,·,
O=C(NCC(c1cccs1)N1CCOCC1)C1CCN(S(=O)(=O)c2ccccc2C(F)(F)F)CC1 (configuration not stated),i,i,i,·,-8,i,·,·,·,·,
CCN(CC1CCCN(CCc2cccc(F)c2)C1)C(=O)c1cc2ccccc2o1 (configuration not stated),i,i,i,·,-18,i,·,·,·,·,
CC(C)CCOc1cccc(OCC(=O)Nc2ccncc2)c1,i,i,i,·,-14,12*,106*,0.45,i,40%*,KCNQ1 APC inh=i
Cc1cc(OCc2cc(C(=O)N3CCC(Oc4cccnc4)CC3)no2)cc(C)c1Cl,i,i,i,·,-14,13*,148*,0.37*,124%*,+,
Cc1ccc(OCC(=O)OCC(=O)c2ccccc2)cc1C,i,i,i,·,-2,i,·,·,·,·,
Cc1ccc(C(=O)Nc2nc(-c3ccccn3)cs2)cc1S(=O)(=O)N1CCOCC1,·,·,i,·,·,·,·,·,·,·,
Cn1nccc1C(=O)NC1CC(C)(C)Cc2c1cnn2-c1ccc(F)cc1 (configuration not stated),i,i,i,·,-7,6*,0,0.55,i,i,
Cn1c(CCN2CCCCC2)nc2cc(NS(=O)(=O)c3ccc(Cl)cc3)ccc21,i,i,i,·,-19,8*,0,0.56,i,58%*,
COC(=O)[C@@H](NC(=O)c1ccc2c(c1)S(=O)(=O)c1ccccc1C2=O)C(C)C,i,i,i,·,-3,i,·,·,·,·,
CN(Cc1ccccc1)S(=O)(=O)c1ccc(NS(=O)(=O)Cc2ccccc2)cc1,i,i,i,·,-17,8*,130*,0.37*,118%*,92%*,
CCCn1c(CN2CCN(c3cccc(Cl)c3)CC2)nc2c1c(=O)n(C)c(=O)n2C,i,i,i,-0.34,-20,7*,80*,0.49,127%*,36%*,
COCc1nnc(NS(=O)(=O)c2c(C)cc(C)cc2C)s1,i,i,i,·,-11,i,·,·,·,·,
Cc1cc(Cl)c(OCCCNCc2ccccc2)c(Br)c1,i,i,i,-0.67,-23,6*,37*,0.57,73%*,i,
COc1cc(C(=O)Oc2cccc(C)c2)cc(OC)c1OC,i,i,i,0.67,-9,i,·,·,·,·,
COC(=O)CSC1=NS(=O)(=O)c2ccccc21,i,i,i,-0.026,-31,8*,100*,0.38*,98%*,141%*,
CC(NC(=O)c1cc(COc2ccc3ncccc3c2)on1)c1ccc(F)cc1 (configuration not stated),i,i,i,0.076,-26,10*,108*,0.44,92%*,92%*,KCNQ1 APC inh=+
O=C(Nc1ccc(Br)cc1F)c1ccncc1,i,i,i,-1.2,-9,i,·,·,·,·,
CC/C(=N\NC(=O)c1nnn(-c2nonc2N)c1-c1cccc(OC)c1)c1ccc(C)cc1,i,i,i,·,-6,i,·,·,·,·,
CCCn1c(=S)[nH]c2cc(C(=O)N3CCN(C(=O)OCC)CC3)ccc2c1=O,i,i,i,·,-6,i,·,·,·,·,
CCOC(=O)C(=O)Nc1ccc(F)cc1,i,i,i,·,-4,i,·,·,·,·,
COc1ccc(N=C2SC(CC(=O)Nc3cccc(Cl)c3)C(=O)N2Cc2ccco2)cc1 (configuration not stated),i,i,i,0.57,-10,12*,92*,0.43,93%*,136%*,KCNQ1 APC inh=i
CCCCCC(=O)NC(=S)NC1C2CC3CC(C2)CC1C3 (configuration not stated),i,i,i,-0.43,-10,7*,66*,0.48,79%*,64%*,
SMILES,KCNQ1 pot,KCNK9 block,KCNK3 block,KCC2 mod,hERG rescue,KCNQ1 block,KCNQ1 block val,CHO Tl flux,KCNQ2 spec,KCNQ1-KCNE1 inh,others
CCCc1ccc(-c2cc(C(=O)N3CCN(c4ccccn4)CC3)c3ccccc3n2)cc1,i,i,i,·,-30,9*,89*,0.45,114%*,104%*,KCNQ1 APC inh=i
Cc1nc(N2CCC(C)CC2)c2c(C)c(C(=O)Nc3ccc(C)c(F)c3)sc2n1,i,i,i,0.79,-28,7*,114*,0.42,140%*,64%*,KCNQ1 APC inh=i
CCCOc1ccccc1N/C(N)=N/c1nc(C)cc(C)n1,i,i,i,0.22,-14,i,·,·,·,·,
COCc1nnc(NC(=O)CSc2ccc(C)cc2)s1,i,i,i,0.71,-16,i,·,·,·,·,
COc1cc(OC)cc(C(=O)Nc2ccc(C(=O)c3ccncc3)cc2)c1,i,i,i,·,-14,i,·,·,·,·,
CCN(CC)c1nc(-c2ccccc2)ncc1S(=O)(=O)c1ccc(C)cc1,i,i,i,-0.7,-22,6*,84*,0.41,80%*,130%*,
CN(C1CCCCC1)S(=O)(=O)c1ccc2c(c1)c(=O)c(C(=O)NCCCN1CCCC1)cn2C,i,i,i,·,-3,i,·,·,·,·,
CC(=O)NC(CC(=O)NNC(=O)c1cccs1)c1ccccc1 (configuration not stated),i,i,i,·,-14,i,·,·,·,·,
CCN(CC)C(=O)C1c2ccccc2Oc2ccccc21,i,i,i,·,-23,16*,0,0.48,77%*,71%*,
CCOC(=O)C1CCN(c2ncnc3c2oc2ccc(Cl)cc23)CC1,i,i,i,·,-14,7*,62*,0.55,94%*,i,
